Source: ChEMBL document CHEMBL3797198, “Discovery of pyrazinone based compounds that potently inhibit the drug-resistant enzyme variant R155K of the hepatitis C virus NS3 protease” (Bioorg Med Chem, 2016)

Assays:
[1] = Inhibition of wild-type full-length HCV genotype 1a NS3 protease using Ac-DED(Edans)EEAbu-psi-[COO]ASK(Dabcyl)-NH2 as substrate by FRET assay; parameters: species or system Hepatitis C virus subtype 1a
In short: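 Full-length HCV NS3 (protease-helicase/NTPase), genotype 1a wild type, FRET protease assay. 1 nM enzyme preincubated 10 min at 30 °C in 50 mM HEPES pH 7.5 with 10 mM DTT. Inhibition taken from measured initial velocities, corrected for each compound's auto-fluorescence. That correction used the ratio of fluorescence with and without compound, measured at every tested concentration.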

Hepatitis C virus = assay: Antiviral activity against HCV infected in human HuH7 cells by cell based replicon assay; type: functional, organism-based, Hepacivirus hominis; conditions: Huh-7
In short: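 HCV replicon cell assay; EC50 given as the mean of two experiments.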

[2] = Cytotoxicity against human HuH7 cells; type: cell-based, Huh-7

Ki [1] [nM] | Structure (SMILES) | EC50 (Hepatitis C virus) [nM] | CC50 [2] [nM]
120 | C=Cc1ccc(C(=O)NS(=O)(=O)c2ccc(C(F)(F)F)cc2)c(NC(=O)Cn2c(CCC3CCCCC3)c(Cl)nc(NC(=O)NC(C)(C)C)c2=O)c1 | – | –
100 | CC(C)(C)NC(=O)Nc1nc(Cl)c(CCC2CCCCC2)n(CC(=O)Nc2cc(C(=O)NS(=O)(=O)c3ccc(C(F)(F)F)cc3)cc(C(F)(F)F)c2)c1=O | – | –
170 | CC(C)(C)NC(=O)Nc1nc(Cl)c(CCC2CCCCC2)n(CC(=O)Nc2cccc(C(=O)NS(=O)(=O)c3ccc(C(F)(F)F)cc3)c2)c1=O | – | –
170 | CC(C)(C)NC(=O)Nc1nc(Cl)c(Cc2cccc3ccccc23)n(CC(=O)Nc2ccc(S(=O)(=O)NC(=O)c3ccc(C(F)(F)F)cc3)cc2)c1=O | – | –
150 | CC(C)(C)NC(=O)Nc1nc(Cl)c(CCC2CCCCC2)n(CC(=O)Nc2cc(Br)ccc2C(=O)NS(=O)(=O)c2ccc(C(F)(F)F)cc2)c1=O | – | –
150 | CC(C)(C)NC(=O)Nc1nc(Cl)c(Cc2ccccc2)n(CC(=O)NC2(C(=O)NS(=O)(=O)c3ccc(C(F)(F)F)cc3)CC(OCc3ccccc3)C2)c1=O (centres undefined) | – | –
120 | Cc1ccc(S(=O)(=O)NC(=O)c2ccccc2NC(=O)Cn2c(CCC3CCCCC3)c(Cl)nc(NC(=O)NC(C)(C)C)c2=O)cc1 | – | –
230 | CC(C)(C)NC(=O)Nc1nc(Cl)c(CCC2CCCCC2)n(CC(=O)Nc2ccccc2C(=O)NS(=O)(=O)c2cccc(C(F)(F)F)c2)c1=O | – | –
130 | CC(C)(C)NC(=O)Nc1nc(Cl)c(CCC2CCCCC2)n(CC(=O)Nc2ccccc2C(=O)NS(=O)(=O)c2ccccc2C(F)(F)F)c1=O | – | –
> 10000 | CC(C)(C)NC(=O)Nc1nc(Cl)c(Cc2ccccc2)n(CC(=O)O)c1=O | – | –
450 | CC(C)(C)NC(=O)Nc1ncc(Cc2ccccc2)n(CC(=O)NC2(C(=O)NS(=O)(=O)c3ccc(C(F)(F)F)cc3)CC(O)C2)c1=O (centres undefined) | – | –
260 | CN(C(=O)c1ccccc1NC(=O)Cn1c(CCC2CCCCC2)c(Cl)nc(NC(=O)NC(C)(C)C)c1=O)S(=O)(=O)c1ccc(C(F)(F)F)cc1 | – | –
15 | CCCC(NC(=O)[C@@H]1[C@H]2CCC[C@H]2CN1C(=O)[C@@H](NC(=O)[C@@H](NC(=O)c1cnccn1)C1CCCCC1)C(C)(C)C)C(=O)C(=O)NC1CC1 (some centres undefined) | 650 | > 1000
91 | CC[C@H](C)[C@H](NC(=O)[C@H](CC(C)C)NC(=O)C(CC(C(=O)O)C(=O)O)NC(=O)[C@H](CC(=O)O)NC(C)=O)C(=O)N[C@@H](CC1CCCCC1)C(=O)N[C@@H](CS)C(=O)O (single isomer, unassigned) | – | –
– | CC(C)(C)OC(=O)N[C@H]1CCCCC/C=C\[C@@H]2C[C@@]2(C(=O)NS(=O)(=O)C2CC2)NC(=O)[C@@H]2C[C@@H](OC(=O)N3Cc4cccc(F)c4C3)CN2C1=O [DANOPREVIR] | 11 | > 1000

Structure (SMILES) | Ki [1] [nM] | EC50 (Hepatitis C virus) [nM] | CC50 [2] [nM]
CC(C)(C)NC(=O)Nc1nc(Cl)c(CCc2ccccc2)n(CC(=O)Nc2ccccc2S(=O)(=O)NC(=O)c2ccc(C(F)(F)F)cc2)c1=O | 170 | – | –
CC(C)(C)NC(=O)Nc1nc(Cl)c(CCC2CCCCC2)n(CC(=O)NC2(C(=O)NS(=O)(=O)c3ccc(C(F)(F)F)cc3)CC(OCc3ccccc3)C2)c1=O (centres undefined) | 70 | – | –
CC(C)(C)NC(=O)Nc1nc(Cl)c(CCC2CCCCC2)n(CC(=O)Nc2ccccc2C(=O)O)c1=O | 120 | 49000 | > 100000
CC(C)(C)NC(=O)Nc1nc(Cl)c(Cc2cccc3ccccc23)n(CC(=O)Nc2ccccc2S(=O)(=O)NC(=O)c2ccc(C(F)(F)F)cc2)c1=O | 180 | – | –
CC(C)(C)NC(=O)Nc1nc(Cl)c(CCC2CCCCC2)n(CC(=O)Nc2cc(-c3cncnc3)ccc2C(=O)NS(=O)(=O)c2ccc(C(F)(F)F)cc2)c1=O | 120 | – | –
CC(C)(C)NC(=O)Nc1nc(Cl)c(CCC2CCCCC2)n(CC(=O)Nc2ccc(CC(=O)NS(=O)(=O)c3ccc(C(F)(F)F)cc3)cc2)c1=O | 140 | – | –
CC(C)(C)NC(=O)Nc1nc(Cl)c(Cc2cccc3ccccc23)n(CC(=O)Nc2cccc(S(=O)(=O)NC(=O)c3ccc(C(F)(F)F)cc3)c2)c1=O | 190 | – | –
CC(C)(C)NC(=O)Nc1nc(Cl)c(CCC2CCCCC2)n(CC(=O)Nc2cc(F)ccc2C(=O)NS(=O)(=O)c2ccc(C(F)(F)F)cc2)c1=O | 110 | 7300 | 38000
CC(C)(C)NC(=O)Nc1nc(Cl)c(CCC2CCCCC2)n(CC(=O)Nc2ccc(C(=O)NS(=O)(=O)c3ccc(C(F)(F)F)cc3)cc2)c1=O | 260 | – | –
COC(=O)c1ccccc1NC(=O)Cn1c(CCC2CCCCC2)c(Cl)nc(NC(=O)NC(C)(C)C)c1=O | 120 | 22000 | > 100000
